# Experiments:
# Type in all cases: functional
# Klebsiella pneumoniae = test: Antimicrobial activity against Klebsiella pneumoniae ATCC 27736 after 24 hrs by microbroth dilution method; conditions: ATCC 27736, 24 h
# Procedure, shortened: (§1)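 Broth microdilution per NCCLS guidelines. Bacteria in Mueller-Hinton broth; fungi in MOPS-buffered RPMI 1640. Test compounds at 50-0.36 µg/mL, standard drugs over 32-0.0018 µg/mL. Inoculum 1-5 × 10^3 cells/mL, 35 °C in a moist chamber. A492 read at 24 h for bacteria, 48 h for C. albicans, 72 h for A. fumigatus, C. neoformans and S. schenckii, 96 h for T. mentagrophytes. MIC taken as 90% growth inhibition relative to growth control.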
# Sporothrix schenckii = test: Antimicrobial activity against Sporothrix schenckii after 72 hrs by microbroth dilution method; procedure, shortened: as §1
# Cryptococcus neoformans = test: Antimicrobial activity against Cryptococcus neoformans after 72 hrs by microbroth dilution method; procedure, shortened: as §1
# Pseudomonas aeruginosa = test: Antimicrobial activity against Pseudomonas aeruginosa ATCC BAA-427 after 24 hrs by microbroth dilution method; conditions: ATCC BAA-427, 24 h; procedure, shortened: as §1
# Aspergillus fumigatus = test: Antimicrobial activity against Aspergillus fumigatus after 72 hrs by microbroth dilution method; procedure, shortened: as §1
# Candida albicans = test: Antimicrobial activity against Candida albicans after 48 hrs by microbroth dilution method; procedure, shortened: as §1
# Staphylococcus aureus [1] = test: Antimicrobial activity against methicillin-resistant Staphylococcus aureus after 24 hrs by microbroth dilution method
# Procedure, shortened: (§2)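 Microbroth dilution in Mueller Hinton broth, following NCCLS guidelines. Test compounds were run at 50-0.36 µg/mL against an initial inoculum of 1-5 × 10^3 cells/mL. Plates were incubated in a moist chamber at 35 °C, and absorbance at 492 nm was read after 24 h. MIC was taken as 90% growth inhibition relative to the growth control.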
# [2] = tested on: Trichophyton mentagrophytes; test: Antimicrobial activity against Trichophyton mentagrophytes after 96 hrs by microbroth dilution method; procedure, shortened: as §1
# Escherichia coli = test: Antimicrobial activity against Escherichia coli ATCC 9637 after 24 hrs by microbroth dilution method; conditions: ATCC 9637, 24 h; procedure, shortened: as §1
# Staphylococcus aureus [3] = test: Antimicrobial activity against vancomycin-resistant Staphylococcus aureus after 24 hrs by microbroth dilution method; procedure, shortened: as §2
# Staphylococcus aureus [4] = test: Antimicrobial activity against Staphylococcus aureus ATCC 25923 after 24 hrs by microbroth dilution method; conditions: ATCC 25923, 24 h; procedure, shortened: as §1
Structure (SMILES),MIC (Klebsiella pneumoniae) [µg/mL],MIC (Sporothrix schenckii) [µg/mL],MIC (Cryptococcus neoformans) [µg/mL],MIC (Pseudomonas aeruginosa) [µg/mL],MIC (Aspergillus fumigatus) [µg/mL],MIC (Candida albicans) [µg/mL],MIC (Staphylococcus aureus [1]) [µg/mL],MIC [2] [µg/mL],MIC (Escherichia coli) [µg/mL],MIC (Staphylococcus aureus [3]) [µg/mL],MIC (Staphylococcus aureus [4]) [µg/mL]
CCCCCCCCc1cn(C[C@H]2O[C@H](OCCC(C)C)C=C[C@@H]2O)nn1,> 50,> 50,25,> 50,> 50,> 50,> 50,50,> 50,> 50,> 50
CC(C)CO[C@@H]1C=CC(=O)[C@@H](Cn2cc(CCCCl)nn2)O1,50,50,> 50,> 50,> 50,50,> 50,> 50,> 50,> 50,12.5
CC(C)CCO[C@@H]1C=CC(=O)[C@@H](Cn2cc(CCCC=O)nn2)O1,50,12.5,> 50,> 50,> 50,> 50,> 50,25,> 50,> 50,> 50
CC(C)CCO[C@@H]1C=CC(=O)[C@@H](Cn2cc(CCCCOC(=O)C(C)(C)C)nn2)O1,12.5,12.5,50,50,25,> 50,> 50,25,50,> 50,12.5
CC(C)CCO[C@@H]1C=CC(=O)[C@@H](Cn2cc(CCBr)nn2)O1,50,25,12.5,> 50,50,12.5,> 50,6.25,> 50,> 50,12.5
CC(C)CCO[C@@H]1C=CC(=O)[C@@H](Cn2cc(-c3ccccn3)nn2)O1,6.25,25,> 50,> 50,> 50,> 50,12.5,12.5,> 50,12.5,6.25
CC(C)CCO[C@@H]1C=CC(=O)[C@@H](Cn2cc(C3CCCC3)nn2)O1,50,50,50,50,50,25,> 50,50,50,> 50,50
CC(C)CCO[C@@H]1C=CC(=O)[C@@H](Cn2cc(C3CC3)nn2)O1,> 50,12.5,25,> 50,> 50,12.5,> 50,6.25,> 50,> 50,6.25
CC(C)CCO[C@@H]1C=CC(=O)[C@@H](Cn2cc(CCCN3C(=O)c4ccccc4C3=O)nn2)O1,> 50,50,50,> 50,> 50,25,25,25,> 50,25,6.25
CC(C)CCO[C@@H]1C=CC(=O)[C@@H](Cn2ccnn2)O1,> 50,> 50,50,> 50,> 50,50,> 50,> 50,50,> 50,25
CC(C)CCO[C@@H]1C=CC(=O)[C@@H](Cn2cc(CCn3cc(C4CC4)nn3)nn2)O1,> 50,> 50,50,> 50,> 50,50,> 50,> 50,> 50,> 50,25
CC(C)CCO[C@@H]1C=CC(=O)[C@@H](Cn2cc(CCn3cc(-c4ccccc4)nn3)nn2)O1,> 50,50,50,> 50,> 50,50,> 50,50,> 50,> 50,50
CC1(C)S[C@@H]2[C@H](NC(=O)[C@H](N)c3ccccc3)C(=O)N2[C@H]1C(=O)O [AMPICILLIN],12.5,,,> 50,,,0.78,,50,0.78,12.5
O=C(O)c1cn(C2CC2)c2cc(N3CCNCC3)c(F)cc2c1=O [CIPROFLOXACIN],0.01,,,0.09,,,0.38,,,0.38,0.09
Clc1ccccc1C(c1ccccc1)(c1ccccc1)n1ccnc1 [CLOTRIMAZOLE],,4,0.25,,8,0.25,,2,,,
OC(Cn1cncn1)(Cn1cncn1)c1ccc(F)cc1F [FLUCONAZOLE],,4,2,,> 32,1,,16,,,
Nc1nc(=O)[nH]cc1F [FLUCYTOSINE],,> 32,0.13,,> 32,0.25,,> 32,,,
CN[C@@H]1[C@@H](O)[C@@H](O[C@@H]2[C@@H](O)[C@H](O[C@H]3O[C@H]([C@@H](C)NC)CC[C@H]3N)[C@@H](N)C[C@H]2N)OC[C@]1(C)O [GENTAMICIN C1],1.56,,,0.39,,,1.56,,1.56,1.56,0.39
COc1cccc(OC)c1C(=O)N[C@@H]1C(=O)N2[C@@H]1SC(C)(C)[C@@H]2C(=O)O [METHICILLIN],6.25,,,> 50,,,,,50,,0.04
Clc1ccc(COC(Cn2ccnc2)c2ccc(Cl)cc2Cl)c(Cl)c1 (configuration not stated) [MICONAZOLE],,3.12,12.5,,12.5,25,,0.78,,,
CN[C@H](CC(C)C)C(=O)N[C@H]1C(=O)N[C@@H](CC(N)=O)C(=O)N[C@H]2C(=O)N[C@H]3C(=O)N[C@H](C(=O)N[C@H](C(=O)O)c4cc(O)cc(O)c4-c4cc3ccc4O)[C@H](O)c3ccc(c(Cl)c3)Oc3cc2cc(c3O[C@@H]2O[C@H](CO)[C@@H](O)[C@H](O)[C@H]2O[C@H]2C[C@](C)(N)[C@H](O)[C@H](C)O2)Oc2ccc(cc2Cl)[C@H]1O [VANCOMYCIN],12.5,,,> 50,,,,,12.5,,12.5

# Reference: ChEMBL document CHEMBL3286335, “Synthesis of 2,3,6-trideoxy sugar triazole hybrids as potential new broad spectrum antimicrobial agents” (Eur J Med Chem, 2014)
